This passage reports GFP response vs DMSO, GFP response relative to DMSO and GFP response, % of DMSO results from PubChem BioAssay.

The nature of test [1]: hit retest on RPL19A-GFP reporter strain – cell-based, S. cerevisiae, flow cytometry, cherry picks, mother/daughter gates, confirmation (AID 2270;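 active = GFP response below 50% of the DMSO control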). The conditions noted are these: 3 h, at 10 µM, stronger effect = lower value, 100 = same GFP as DMSO wells.
Test [2] in a line: yeast TOR pathway reporter LAP4-GFP change – cell-based, cherry picks, flow cytometry, mother/daughter gates, confirmation (AID 2271;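 active = GFP response above 150% of the DMSO control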;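 also: ratio of sample to DMSO plate mean so 100% equals DMSO level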). The conditions noted are these: S. cerevisiae LAP4-GFP strain, 3 h, at 10 µM, stronger effect = higher value, 100 means same as DMSO control. A digest of the protocol:
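Measured by: GFP by flow cytometry. Test system: GFP-fusion yeast strain. Input: yeast cells seeded at OD600 of 0.2. Timing: 30 °C, 3 h compound incubation, rotating. Buffer or medium: synthetic complete medium for yeast. Benchmarks: DMSO-only negative wells, rapamycin 400 ng/mL positive wells. Compound: 10 µM single dose.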
(Flow cytometry measures light scatter and fluorescence of single cells or particles in a stream.)

The nature of test [3]: TOR pathway reporter MEP2-GFP, retest of hits – S. cerevisiae, flow cytometry GFP, cherry picks, confirmation (AID 2272;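 active = GFP response above 150% of the DMSO control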;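 also: ratio of well signal to plate DMSO mean so 100% equals DMSO level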). The conditions noted are these: S. cerevisiae MEP2-GFP strain, 3 h, at 10 µM, stronger effect = higher value.
Test [4] in a line: yeast AGP1-GFP fluorescence change, single-dose – cell-based, flow cytometry, S. cerevisiae, cherry picks, confirmation (AID 2273).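 Also: median GFP channel fluorescence over the whole cell population gate.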 The conditions noted are these: S. cerevisiae AGP1-GFP strain, 3 h, at 10 µM.
A short description of test [5]: TOR pathway CIT2 reporter hit retest – S. cerevisiae, GFP fusion, cherry picks, mother/daughter gates, confirmation (AID 2274). The conditions noted are these: S. cerevisiae CIT2-GFP strain, flow cytometry, 3 h, at 10 µM, stronger effect = higher value.
Setting [6] is: measured here: daughter cell gate.
[7] abbreviates: measured here: mother cell gate.
The mark [8] stands for this setting: measured here: daughter cell gate response.
The mark [9] stands for this setting: measured here: mother cell gate response.

SMILES strings stand for the structures. The source made the active and inactive calls.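 The calls were made as follows, unless noted: active = GFP response above 150% of the DMSO level; inconclusive = fewer than 70 events counted for a yeast strain; inactive = the rest.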

As to `CCOC(=O)C(=Cc1ccc(F)cc1)C(=O)OCC`, the GFP response vs DMSO was 101% (inactive) in test [1], 101% in test [1] (setting [6]), 100% in test [1] (setting [7]) and 100% (inactive) in test [3]. For the same compound, the GFP response relative to DMSO in test [2] was 107% (inactive); in test [2] (setting [8]) it was 102%; in test [2] (setting [9]), 111%. Besides, the GFP response, % of DMSO in test [4] is 96.7% (inactive); in test [5], 93.9% (inactive); in test [5] (setting [6]), 94.8%; in test [5] (setting [7]), 92.3%.

In the case of `Cc1cc(C)n(C(=O)/C(C#N)=N\Nc2ccccc2[N+](=O)[O-])n1`, the GFP response vs DMSO is 91.7% (inactive) in test [1], 71.4% in test [1] (setting [6]), 88.6% in test [1] (setting [7]) and 163% (inactive) in test [3]. The GFP response relative to DMSO in test [2] is 138% (inactive); in test [2] (setting [8]), 98.7%; in test [2] (setting [9]) it was 154%. Also, the GFP response, % of DMSO was 123% (inactive) in test [4], 102% (inactive) in test [5], 73.6% in test [5] (setting [6]) and 105% in test [5] (setting [7]).

Take `CN1C(=O)/C(=N\OC(=O)c2cccc3ccccc23)c2ccccc21`: the GFP response vs DMSO was 102% (inactive) in test [1], 99.8% in test [1] (setting [6]), 93.4% in test [1] (setting [7]) and 110% (inactive) in test [3]. The GFP response relative to DMSO in test [2] is 163% (active); in test [2] (setting [8]), 140%; in test [2] (setting [9]) it was 154%. Further, the GFP response, % of DMSO in test [4] is 88.4% (inactive); in test [5], 99.3% (inactive); in test [5] (setting [6]), 102%; in test [5] (setting [7]), 80.5%.

As for `Cc1ccc(N2CCN(C(=O)c3ccccc3)CC2)c(C)c1`, the GFP response vs DMSO was 99% (inactive) in test [1], 99.4% in test [1] (setting [6]), 99.5% in test [1] (setting [7]) and 98.3% (inactive) in test [3]. The GFP response relative to DMSO is 95.4% (inactive) in test [2], 94.4% in test [2] (setting [8]) and 94% in test [2] (setting [9]). For the same compound, the GFP response, % of DMSO in test [4] is 94.3% (inactive); in test [5], 107% (inactive); in test [5] (setting [6]) it was 106%; in test [5] (setting [7]), 106%.

Take `CN(C)c1ccc(/C=N/NC(=O)c2ccc(Cl)cc2)cc1`: the GFP response vs DMSO was 98% (inactive) in test [1], 97% in test [1] (setting [6]), 97.4% in test [1] (setting [7]) and 102% (inactive) in test [3]. The GFP response relative to DMSO in test [2] is 102% (inactive); in test [2] (setting [8]), 97.9%; in test [2] (setting [9]) it was 103%. Moreover, the GFP response, % of DMSO was 100% (inactive) in test [4], 97.8% (inactive) in test [5], 98.3% in test [5] (setting [6]) and 95.6% in test [5] (setting [7]).

As for `CC1CN(c2nnnn2-c2ccccc2)CC(C)O1` (stereo not given), the GFP response vs DMSO is 99% (inactive) in test [1], 99.1% in test [1] (setting [6]), 99.8% in test [1] (setting [7]) and 96.2% (inactive) in test [3]. The values for the GFP response relative to DMSO in test [2], in test [2] (setting [8]) and in test [2] (setting [9]) were 102% (inactive), 101% and 100%, respectively. For the same compound, the GFP response, % of DMSO in test [4] was 100% (inactive); in test [5], 101% (inactive); in test [5] (setting [6]), 103%; in test [5] (setting [7]), 99.7%.

Turning to `CN1CCN(CCCCOc2ccccc2C=O)CC1`, the GFP response vs DMSO in test [1] is 99.5% (inactive); in test [1] (setting [6]), 97.8%; in test [1] (setting [7]), 101%; in test [3], 104% (inactive). In addition, the results for the GFP response relative to DMSO in test [2], in test [2] (setting [8]) and in test [2] (setting [9]) were 97.4% (inactive), 97.2% and 99.3%, respectively. In addition, the GFP response, % of DMSO in test [4] is 102% (inactive); in test [5], 97.8% (inactive); in test [5] (setting [6]), 94.8%; in test [5] (setting [7]) it was 98.7%.

For the compound `N#C/C(=C/c1ccc(N2CCOCC2)o1)c1ccc(Br)cc1`, the GFP response vs DMSO in test [1] is 96.6% (inactive); in test [1] (setting [6]) it was 95.9%; in test [1] (setting [7]) it was 95%; in test [3], 114% (inactive). The GFP response relative to DMSO in test [2] was 114% (inactive); in test [2] (setting [8]) it was 114%; in test [2] (setting [9]), 115%. In addition, the GFP response, % of DMSO in test [4] was 95.5% (inactive); in test [5], 102% (inactive); in test [5] (setting [6]), 101%; in test [5] (setting [7]), 99.3%.

In the case of `NNC(=O)c1ccc(COc2ccc3ccccc3c2)cc1`, the GFP response vs DMSO is 98% (inactive) in test [1], 96.1% in test [1] (setting [6]), 95.7% in test [1] (setting [7]) and 99% (inactive) in test [3]. The GFP response relative to DMSO is 101% (inactive) in test [2], 101% in test [2] (setting [8]) and 102% in test [2] (setting [9]). Further, the GFP response, % of DMSO in test [4] is 94.9% (inactive); in test [5], 93% (inactive); in test [5] (setting [6]), 93.8%; in test [5] (setting [7]) it was 91.9%.

For the compound `COC(=O)c1ccc(Sc2ccccn2)c([N+](=O)[O-])c1`, the GFP response vs DMSO is 97.8% (inactive) in test [1], 101% in test [1] (setting [6]), 97.7% in test [1] (setting [7]) and 109% (inactive) in test [3]. The GFP response relative to DMSO in test [2] was 99.5% (inactive); in test [2] (setting [8]) it was 101%; in test [2] (setting [9]), 100%. Moreover, the GFP response, % of DMSO in test [4] was 98% (inactive); in test [5] it was 105% (inactive); in test [5] (setting [6]), 105%; in test [5] (setting [7]), 104%.

Turning to `O=C(N/N=C/c1ccc(Cl)cc1Cl)c1cccc(F)c1`, the GFP response vs DMSO in test [1] was 97% (inactive); in test [1] (setting [6]), 92.7%; in test [1] (setting [7]), 97.3%; in test [3] it was 103% (inactive). Besides, the results for the GFP response relative to DMSO in test [2], in test [2] (setting [8]) and in test [2] (setting [9]) were 104% (inactive), 98.2% and 109%, respectively. The GFP response, % of DMSO in test [4] is 101% (inactive); in test [5] it was 86% (inactive); in test [5] (setting [6]) it was 84.1%; in test [5] (setting [7]), 84.8%.

In the case of `COc1ccc(-c2cc(=O)n(-c3nc4ccccc4[nH]3)[nH]2)cc1`, the GFP response vs DMSO was 98.6% (inactive) in test [1], 101% in test [1] (setting [6]), 99.3% in test [1] (setting [7]) and 103% (inactive) in test [3]. For the same compound, the values for the GFP response relative to DMSO in test [2], in test [2] (setting [8]) and in test [2] (setting [9]) were 117% (inactive), 119% and 113%, respectively. Also, the GFP response, % of DMSO in test [4] is 98% (inactive); in test [5], 95.9% (inactive); in test [5] (setting [6]), 97.4%; in test [5] (setting [7]), 94.4%.

`Cc1cc(N2CCCCC2)n2nc(C)c(-c3ccccc3)c2n1`: the GFP response vs DMSO in test [1] is 99.7% (inactive); in test [1] (setting [6]), 97.3%; in test [1] (setting [7]), 100%; in test [3] it was 97.8% (inactive). Further, the GFP response relative to DMSO was 95% (inactive) in test [2], 97.2% in test [2] (setting [8]) and 96.2% in test [2] (setting [9]). Moreover, the GFP response, % of DMSO in test [4] was 95% (inactive); in test [5], 97.8% (inactive); in test [5] (setting [6]), 96.5%; in test [5] (setting [7]), 97.7%.

As for `O=C(c1cc([N+](=O)[O-])cc([N+](=O)[O-])c1)N(Cc1nnc(-c2ccccc2Cl)o1)C1CC1`, the GFP response vs DMSO was 102% (inactive) in test [1], 101% in test [1] (setting [6]), 105% in test [1] (setting [7]) and 102% (inactive) in test [3]. For the same compound, the GFP response relative to DMSO was 96.2% (inactive) in test [2], 97.2% in test [2] (setting [8]) and 99.3% in test [2] (setting [9]). For the same compound, the GFP response, % of DMSO in test [4] is 97.2% (inactive); in test [5] it was 107% (inactive); in test [5] (setting [6]), 103%; in test [5] (setting [7]), 109%.

For `CCOC(=O)c1cc(S(=O)(=O)N2CCN(C(=O)OCC)CC2)cn1C`, the GFP response vs DMSO in test [1] is 101% (inactive); in test [1] (setting [6]), 99%; in test [1] (setting [7]), 101%; in test [3] it was 107% (inactive). Also, the GFP response relative to DMSO in test [2] was 105% (inactive); in test [2] (setting [8]) it was 100%; in test [2] (setting [9]) it was 107%. In addition, the GFP response, % of DMSO is 95.7% (inactive) in test [4], 100% (inactive) in test [5], 99.7% in test [5] (setting [6]) and 102% in test [5] (setting [7]).
